Reference: ChEMBL document CHEMBL3797028, “Novel S1P1 receptor agonists - Part 4: Alkylaminomethyl substituted aryl head groups” (Eur J Med Chem, 2016)
Active and inactive are the calls of the source. No cut-off for these calls is given here.

Legend:
Liver microsome = test: Unbound fraction corrected apparent intrinsic clearance in Wistar rat liver microsomes at 1 uM after 2.5 to 15 mins by LC-MS/MS analysis in presence of NADPH; type: ADME
Method in brief: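 Apparent CLint was measured by microsomal substrate depletion: 1 uM start, 0.5 mg/mL rat liver microsomes, pH 7.4, 37 °C, NADPH-regenerating system, sampling 0–15 min, LC-MS/MS. It was then divided by the unbound microsomal fraction, which was determined by rapid equilibrium dialysis of 1 mg/mL microsomes for 6 h at 37 °C.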

Rattus norvegicus [1] = test: Change in circulating lymphocyte count in Wistar rat at 10 mg/kg administered as single dose through oral gavage after 6 hrs relative to control; type: functional
Method in brief: (§1)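 Male Wistar rats (RccHan:WIST; n = 6) were given a single oral gavage dose of compound in DMSO plus 7.5% succinylated gelatine (final 5% DMSO). Blood lymphocytes were counted just before dosing and at later timepoints. Percent change was calculated per animal relative to the pre-dose value and compared with a vehicle-treated group, reported as the mean. A ±15% change was treated as baseline, and a reduction of about 60% or more as maximal.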

[2] = Drug recovery in Wistar rat liver microsomes incubated for 6 hrs by LC-MS/MS based equilibrium dialysis method; type: ADME; conditions: read-out: Drug recovery
Method in brief: (§2)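 Rapid equilibrium dialysis was run on a shaker for 6 h at 37 °C. The donor side held rat plasma (pH 7.2–7.6) or 1 mg/mL rat liver microsomes in phosphate buffer pH 7.4. The receiver side held phosphate buffer pH 7.4. Both sides were measured by LC-MS/MS to give free fraction and recovery.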

[3] = target: Sphingosine 1-phosphate receptor 3 (Homo sapiens, UniProt Q99500); test: Agonist activity at human recombinant S1PR3 expressed in CHO cell membranes assessed as [35S]GTPgammaS binding preincubated for 30 mins followed by [35S]GTPgammaS addition measured after 1 hr by topcount analysis; type: functional
Method in brief: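 Membranes from CHO cells expressing recombinant human S1P1 or S1P3 were used. Buffer was 20 mM Hepes pH 7.4, 100 mM NaCl, 5 mM MgCl2, 0.1% fatty-acid-free BSA, 2.5% DMSO and 50 pM 35S-GTPgammaS. GDP was […] for S1P3. Compound was preincubated 30 min at rt, then incubated 1 h at rt with 35S-GTPgammaS. Bound label was collected by filtration and counted. Specific binding was taken against 10 uM S1P. EC50 was the 50%-of-specific-binding concentration, reported as the geometric mean of at least three independent duplicate runs.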

Rattus norvegicus [4] = test: Change in circulating lymphocyte count in Wistar rat at 10 mg/kg administered as single dose through oral gavage after 24 hrs relative to control; type: functional; method in brief: as §1
Rattus norvegicus [5] = test: Change in circulating lymphocyte count in Wistar rat at 10 mg/kg administered as single dose through oral gavage after 3 hrs relative to control; type: functional; method in brief: as §1
[6] = Fraction unbound in Wistar rat liver microsomes incubated for 6 hrs by LC-MS/MS based equilibrium dialysis method; type: ADME; method in brief: as §2
[7] = target: T1, Sphingosine 1-phosphate receptor 1 (Homo sapiens, UniProt P21453); test: Agonist activity at human recombinant S1PR1 expressed in CHO cell membranes assessed as [35S]GTPgammaS binding preincubated for 30 mins followed by [35S]GTPgammaS addition measured after 1 hr by topcount analysis
[8] = Apparent intrinsic clearance in Wistar rat liver microsomes at 1 uM after 2.5 to 15 mins by LC-MS/MS analysis in presence of NADPH; type: ADME; conditions: read-out: CLH(app)
Method in brief: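 Compound at 1 uM starting concentration was depleted by 0.5 mg/mL rat liver microsomes in 100 mM sodium phosphate pH 7.4 at 37 °C, with shaking under air. Reactions were started with an NADPH-regenerating system. Samples were taken at 0, 2.5, 5, 10 and 15 min, quenched in ice-cold methanol and analysed by LC-MS/MS. CLint,app came from first-order decay fitting.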

[9] = Selectivity ratio of EC50 for human recombinant S1PR3 expressed in CHO cell membranes to EC50 for human recombinant S1PR1 expressed in CHO cell membranes; type: cell-based
Method in brief: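 Compound and membranes are pre-incubated 30 min at rt, then incubated 1 h at rt, filtered and counted. EC50 is the concentration giving 50% of S1P-defined specific binding, as the geometric mean of ≥3 independent duplicate runs. Ratio = EC50 S1PR3/EC50 S1PR1.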

[10] = Fraction unbound in Wistar rat plasma incubated for 6 hrs by LC-MS/MS based equilibrium dialysis method; type: ADME, cell-free; method in brief: as §2
[11] = Distribution coefficient, log D between 1-octonol and phosphate buffer at pH 7; type: physicochemical; conditions: 1-octanol/phosphate buffer
Method in brief: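 Partition was between 1-octanol and phosphate buffer at pH 7.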

Rattus norvegicus [12] = organism: Rattus norvegicus; test: Intrinsic clearance in rat liver microsomes scaled to body weight; conditions: in vitro
[13] = Plasma concentration in Wistar rat at 10 mg/kg administered as single dose through oral gavage after 3 hrs by LC-MS/MS analysis; type: ADME, organism-based
Method in brief: (§3)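 Single oral gavage dose to male Wistar rats in DMSO/7.5% succinylated gelatine (final 5% DMSO). Blood was drawn into EDTA at the lymphocyte-count timepoints. Plasma was prepared at 3000 g for 10 min at 4 °C and analysed by LC-MS/MS after protein precipitation.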

[14] = Apparent oral clearance in Wistar rat plasma at 1 to 10 mg/kg administered through gavage by LC-MS/MS analysis; type: ADME, organism-based
Method in brief: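 Male Wistar rats received a single oral gavage dose of compound dissolved in DMSO and added to 7.5% succinylated gelatine in water (final 5% DMSO). EDTA plasma was spun at 3000 g for 10 min at 4 °C and analysed by LC-MS/MS after protein precipitation. Oral clearance was estimated from the plasma concentration–time data. In vivo intrinsic clearance used the well-stirred liver model, assuming complete absorption.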

[15] = Plasma concentration in Wistar rat at 10 mg/kg administered as single dose through oral gavage after 6 hrs by LC-MS/MS analysis; type: ADME, organism-based; method in brief: as §3
[16] = Plasma concentration in Wistar rat at 10 mg/kg administered as single dose through oral gavage after 24 hrs by LC-MS/MS analysis; type: ADME, organism-based; method in brief: as §3
[17] = Plasma concentration in Wistar rat at 10 mg/kg administered as single dose through oral gavage after 72 hrs by LC-MS/MS analysis; type: ADME, organism-based; method in brief: as §3
[18] = target: T1, Sphingosine 1-phosphate receptor 1; test: Partial agonist activity at human recombinant S1PR1 expressed in CHO cells by receptor internalization assay; type: cell-based

Sphingosine 1-phosphate receptor 3, sequence (Q99500 whole entry): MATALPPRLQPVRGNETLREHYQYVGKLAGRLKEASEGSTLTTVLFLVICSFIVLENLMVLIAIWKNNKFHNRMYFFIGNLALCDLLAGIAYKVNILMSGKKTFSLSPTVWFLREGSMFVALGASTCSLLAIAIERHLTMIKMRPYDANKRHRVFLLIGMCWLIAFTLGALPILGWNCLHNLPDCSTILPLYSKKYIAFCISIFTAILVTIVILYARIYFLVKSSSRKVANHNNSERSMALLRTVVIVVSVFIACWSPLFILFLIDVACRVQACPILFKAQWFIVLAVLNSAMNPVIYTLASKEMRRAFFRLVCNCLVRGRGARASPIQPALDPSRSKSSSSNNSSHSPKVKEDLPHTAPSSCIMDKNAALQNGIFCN
T1 sequence (P21453 whole entry): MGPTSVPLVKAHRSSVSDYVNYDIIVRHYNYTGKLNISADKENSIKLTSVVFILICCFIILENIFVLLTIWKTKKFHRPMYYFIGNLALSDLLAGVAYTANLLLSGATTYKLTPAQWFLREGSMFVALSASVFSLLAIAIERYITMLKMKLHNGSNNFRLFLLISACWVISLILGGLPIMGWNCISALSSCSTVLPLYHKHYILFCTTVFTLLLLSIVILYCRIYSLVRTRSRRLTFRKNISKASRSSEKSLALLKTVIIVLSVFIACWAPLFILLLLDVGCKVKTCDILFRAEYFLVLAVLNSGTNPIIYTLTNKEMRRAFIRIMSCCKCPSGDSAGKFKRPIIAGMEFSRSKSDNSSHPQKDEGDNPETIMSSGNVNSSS

Structure (SMILES) | CL free (Liver microsome) | Activity (Rattus norvegicus [1]) | recovery at 6 h [2] | EC50 [3] | Activity (Rattus norvegicus [4]) | Activity (Rattus norvegicus [5]) | fraction unbound at 6 h [6] | EC50 [7] | microsomal CLint at 1 µM [8] | Ratio EC50 [9] | fraction unbound at 6 h [10] | logD [11] | CL (Rattus norvegicus [12]) | concentration at 3 h [13] | CL/F [14] | concentration at 6 h [15] | concentration at 24 h [16] | concentration at 72 h [17] | Activity [18]
CCc1cc(-c2noc(-c3cc(C)cc(CN(C)CC)c3)n2)cc(C)c1OC[C@@H](O)CNC(=O)CO | > 5000 µL/min/mg | -58% | < 80% | 1250 nM | 24% | -57% | 0.25 | 3.6 nM | > 1250 µL/min/mg | 347 | 0.012 | 3.4 | – | – | – | – | – | – | –
CCCCN(C)Cc1cc(C)cc(-c2nc(-c3cc(C)c(OC[C@@H](O)CNC(=O)CO)c(CC)c3)no2)c1 | 7300 µL/min/mg | -57% | < 80% | 425 nM | -6% | -60% | 0.025 | 2.6 nM | 183 µL/min/mg | 163 | < 0.001 | > 4.1 | – | – | – | – | – | – | –
CCc1cc(-c2noc(-c3cc(C)nc(CN(C)CC(C)C)c3)n2)cc(C)c1OC[C@@H](O)CNC(=O)CO | 1090 µL/min/mg | -75% | < 80% | 560 nM | 1% | -80% | 0.18 | 3.2 nM | 197 µL/min/mg | 175 | 0.004 | 3.8 | 1970 mL/min/kg | 385 ng/mL | 80 mL/min/kg | 176 ng/mL | < 2 ng/mL | – | –
CCc1cc(-c2noc(-c3cc(C)c(CN(C)C)s3)n2)cc(C)c1OC[C@@H](O)CNC(=O)CO | 8100 µL/min/mg | -56% | – | 660 nM | 5% | -64% | 0.15 | – | 1220 µL/min/mg | – | 0.012 | 3.2 | 14600 mL/min/kg | 106 ng/mL | 275 mL/min/kg | 31 ng/mL | < 4 ng/mL | – | –
CCc1cc(-c2noc(-c3cc(C)cc(CN(C)C)c3)n2)cc(C)c1OC[C@@H](O)CNC(=O)CO | > 4800 µL/min/mg | -37% | – | 2000 nM | 21% | -44% | 0.26 | – | > 1250 µL/min/mg | – | 0.029 | 2.8 | – | – | – | – | – | – | –
CCc1cc(-c2nc(-c3cc(C)c(OC[C@@H](O)CNC(=O)CO)c(CC)c3)no2)ccc1CN(C)C | 9200 µL/min/mg | -61% | < 80% | 480 nM | 27% | -56% | 0.11 | 1.3 nM | 1010 µL/min/mg | 369 | 0.005 | 3.8 | – | – | – | – | – | – | –
CCc1cc(-c2noc(-c3cc(C)cc(CN(C)CC(C)C)c3)n2)cc(C)c1OC[C@@H](O)CNC(=O)CO | 740 µL/min/mg | -53% | – | 100 nM | -44% | -52% | 0.027 | 2.1 nM | 20 µL/min/mg | 48 | < 0.001 | > 4.1 | 1330 mL/min/kg | 1380 ng/mL | 8 mL/min/kg | 1120 ng/mL | 342 ng/mL | 3.7 ng/mL | inactive
CCc1cc(-c2noc(-c3ccc(CN(C)CC(C)C)c(C)c3)n2)cc(C)c1OC[C@@H](O)CNC(=O)CO | – | – | < 80% | 570 nM | – | – | 0.001 | 13 nM | 74 µL/min/mg | 44 | < 0.001 | > 4.1 | – | – | – | – | – | – | –
